# Screening results from PubChem.
# FXIa inh: factor XIa (human) inhibition. P03951. purified FXIa, Boc-Glu-Ala-Arg-AMC fluorogenic substrate. inhibition, % at 5 µM. 0.14% of 220,000 active. AID 798;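 active means inhibition of at least 40%; inactive means inhibition below 40%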;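 further: fluorescence of freed AMC excited at 355 nm; 0% = enzyme without compound and 100% = no enzyme blank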
# Biofilm kill mix: mixture kills Candida albicans biofilm cells; 0.02% of 120,000 active; inhibition, % at 7.6 µM; C. albicans biofilm persisters + clotrimazole, fluorescence viability; primary screen in compound mixtures of four per well;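 further: compounds exposed to preformed 24 h biofilms for 48 h; 0% = untreated biofilm control and 100% = clotrimazole plus chlorhexidine kill blank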
#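 Assay system: C. albicans biofilms / Medium: RPMI/MOPS medium, pH 7.0 / Schedule: biofilm formation 24 h, compound exposure 48 h, 37 °C / Measured by: Alamar Blue fluorescence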
# KLK5 inh: kallikrein 5 (human) inhibition | Q9Y337 | inhibition, % at 5 µM | 0.59% of 210,000 active | recombinant hK5, fluorogenic AMC substrate cleavage;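 active means inhibition of 40% or more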;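 further: 0% = enzyme controls without compound and 100% = no-enzyme blanks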
# FXIIa inh: inhibitors of human coagulation factor XIIa | 0.3% of 220,000 active | P00748 | purified FXIIa, Boc-QGR-AMC fluorogenic substrate, 2 h | AID 800 | inhibition, % at 5 µM; in the data active means inhibition above about 40%;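 further: 0% = enzyme with no compound and 100% = blank without enzyme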
# Target sequence (P00748 20-372 limits assumed): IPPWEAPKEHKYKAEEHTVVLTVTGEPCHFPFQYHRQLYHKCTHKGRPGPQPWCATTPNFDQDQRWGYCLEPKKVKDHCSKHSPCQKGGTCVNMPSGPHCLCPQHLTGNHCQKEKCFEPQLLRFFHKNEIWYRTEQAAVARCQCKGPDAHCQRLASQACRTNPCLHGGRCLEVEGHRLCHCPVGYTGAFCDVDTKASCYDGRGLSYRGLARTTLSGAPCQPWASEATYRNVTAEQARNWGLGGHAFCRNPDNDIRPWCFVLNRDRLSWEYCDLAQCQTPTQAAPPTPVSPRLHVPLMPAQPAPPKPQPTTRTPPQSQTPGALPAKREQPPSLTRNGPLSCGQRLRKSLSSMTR
# Target sequence (P00748 373-615 limits assumed): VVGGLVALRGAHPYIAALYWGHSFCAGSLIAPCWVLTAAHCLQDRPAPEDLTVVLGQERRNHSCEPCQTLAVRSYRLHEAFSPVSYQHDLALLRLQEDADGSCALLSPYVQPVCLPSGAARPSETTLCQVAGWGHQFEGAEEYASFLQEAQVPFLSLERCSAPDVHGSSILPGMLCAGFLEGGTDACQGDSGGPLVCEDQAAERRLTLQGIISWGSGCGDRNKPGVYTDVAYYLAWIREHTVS
# Hep lipid drop: hepatic lipid droplet formation modulation. AML12 mouse hepatocytes, oleate lipid droplets, BODIPY imaging. 0.4% of 240,000 active. inhibition, % at 6.5 µM;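 active means lipid droplet intensity inhibited by at least 50%, with more than 500 cells counted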
#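 Material – mouse AML12 hepatocyte cell line, fixed after treatment · Compound dosing – one dose, 6.5 µM compound · Times – compound with oleate, overnight · Measured by – Image-based BODIPY and DAPI two-channel analysis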
# Thrombin inh: blocks human thrombin protease activity; inhibition, % at 5 µM; 0.26% of 220,000 active; alpha-thrombin, Boc-VPR-AMC fluorogenic substrate cleavage; AID 1046; P00734;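 active means inhibition at or above 40%; inactive means inhibition below 40%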;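 further: 0% = enzyme with no compound and 100% = wells without enzyme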
#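 System – human alpha-thrombin protein · Reagent – Boc-VPR-AMC substrate, 15 µM final · Compound – 5 µM single dose in 0.2% DMSO · Schedule – reaction at room temperature · Technique – AMC fluorescence at 355 nm excitation and 460 nm emission · Read-out basis – % inhibition relative to enzyme controls and enzyme-free blanks · Control set – no-compound enzyme wells and no-enzyme blanks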
# * = called active by the depositor; x = no result shown. This is a sample that favours compounds with a hit; in the whole collection about 1.1% have one here.
SMILES,FXIa inh,Biofilm kill mix,KLK5 inh,FXIIa inh,Hep lipid drop,Thrombin inh
CCOC(=O)c1[nH]c2cc(OC)c(OC)cc2c1NC(=O)CN1CCN(c2ccc(OC)cc2)C(C)C1 (stereo not drawn),2,x,-28,2,11,-4
Cc1ccc(CCN2CC(C(=O)NCCN(C)C)CC2=O)cc1 (stereo not drawn),x,x,x,x,12,x
N#CC1=C(N)OC2=C(CCc3ccccc32)C1c1ccccc1 (stereo not drawn),-2,13,-12,9,101*,-9
Cn1c(SCC(=O)N2c3ccccc3CCc3ccccc32)nnc1-c1cc2ccccc2cc1O,7,2,30,14,25,101*
O=C(NCc1ccccn1)c1ccc(-c2ccccc2)cc1,-2,9,1,3,-2,-6
CC(C)c1ccc(N(CC(=O)N/N=C/c2ccc(OC3CSC3)cc2)S(=O)(=O)c2ccccc2)cc1,-11,5,22,-4,48,59*
COc1ccc(-c2nnc(NC(=O)c3cccs3)s2)c(OC)c1,-18,18,27,5,12,-3
COc1cc(C(=O)O/N=C2/C=C(C)C(=O)C=C2C)cc(OC)c1OC,0,19,-6,60*,-12,-2
COc1ccc(N=C2C(=Nc3ccc(OC)cc3)N(c3ccc(OC)cc3)C(=S)N2c2ccccc2)cc1,6,x,5,21,41,9
CC(=O)N1CCC(N(CCN2CCOCC2)C(=S)Nc2cc(C)ccc2C)CC1,19,19,51*,17,-6,23
O=C(Nc1ccccc1)N1CCOCC1,1,x,-2,9,x,2
Cc1ccc(C)c(NC2=NCC(=O)N2C2CCCCC2)c1,3,7,0,3,4,-12
Cc1nn(C(C)C)c(C)c1CN1CCCC(CCC(=O)NCc2ccccc2F)C1 (stereo not drawn),-3,21,x,5,-2,0
CC(C)(C)OC(=O)N[C@@H](Cc1ccccc1)C(=O)NCC1CCC(C(=O)O)CC1 (stereo partly drawn),1,14,1,7,-1,-2
COc1ccc(C)cc1NC(=O)CSc1nc2ccccc2nc1N1CCCCC1,x,x,x,x,-1,x
O=C(NCCc1ccccc1)c1cc(=O)c2ccccc2o1,24,8,47*,52*,3,17
Cc1ccc(S(=O)(=O)N(CC(=O)NCCC2=CCCCC2)Cc2ccccc2)cc1,12,x,-15,42*,x,5
CCOC(=O)CNC(=O)Nc1cccc(Cl)c1C,0,x,-23,10,7,3
CC1CC(=O)Nc2ccccc2N1C(=O)Nc1ccc(F)cc1 (stereo not drawn),27,16,55*,11,10,10
Cc1cccc(NC(=S)NC(C)(C)CC(C)(C)C)c1,-5,10,-5,-2,27,-6
CC(C)c1nnc(NC(=O)C2CCN(C(=O)Nc3ccc(Cl)cc3)CC2)s1,x,x,x,x,1,x
COc1ccccc1CC(=O)NN1C(=O)c2ccccc2C1=O,3,11,44*,106*,4,6
CC(C)Sc1nc(SCC(=O)NCc2ccco2)c2c3c(sc2n1)COC(C)(C)C3,7,x,55*,14,x,32
O=C(CSc1nnc(Cn2nnc(-c3ccccc3)n2)n1-c1ccccc1)Nc1ccc(F)cc1,9,x,85*,6,13,69*
CCC(CNC(=O)c1c(C)nn(-c2ccccc2)c1Cl)c1ccccc1 (stereo not drawn),x,x,x,x,-40,x
SMILES,FXIa inh,Biofilm kill mix,KLK5 inh,FXIIa inh,Hep lipid drop,Thrombin inh
CC(=O)Nc1ccc(S(=O)(=O)NCc2cccnc2)cc1,22,12,47*,1,-2,31
O=[N+]([O-])c1ccc(/C=C/C2=NN(c3ccccc3)C(c3ccco3)C2)o1 (stereo not drawn),0,7,0,4,54*,3
CCN(CC)c1ccc(C(=O)OCC(=O)Nc2ccc3[nH]c(=O)[nH]c3c2)cc1,2,-10,1,8,x,-5
CC1(C)N=c2ccc([N+](=O)[O-])c(N)c2=[N+]1[O-],40*,25,22,24,-8,20
COc1cc(C(=O)NCCC(=O)N2CCC3(CC2)NCCc2[nH]cnc23)cc(OC)c1OC,x,x,x,x,-2,x
CCc1nnc(NC(=O)CSc2nc3ccccc3o2)s1,7,x,42*,0,-2,11
Cc1ccc(NC(=O)CSc2nnc([C@H](C)NC(=O)OC(C)(C)C)o2)c(C)c1,21,3,24,107*,22,6
CC1(C)OC(=CC=Nc2ccc(Cl)cc2)OC1(C)C,28,14,16,45*,15,2
Cc1cc(Cl)c(S(=O)(=O)N2CCCCCC2)cc1OCC(N)=O,9,x,41*,13,0,32
O=C(O)c1ccc(F)c(S(=O)(=O)Nc2ccccc2Cl)c1,2,x,86*,0,1,18
COCCNC(=O)Cn1nc(C(F)(F)F)cc1C,13,x,44*,11,4,104*
O=C(NCc1ccccn1)c1cn(-c2ccccc2)nc1-c1ccc(Cl)cc1,-9,11,21,-4,14,58*
COc1ccccc1NS(=O)(=O)c1cc(NC(=O)Nc2ccccc2)ccc1N1CCCCC1,12,9,53*,22,-1,19
COc1ccc(N2CCCn3c2nc2c3c(=O)n(Cc3ccc(C)cc3)c(=O)n2C)c(OC)c1,11,17,21,54*,6,18
Nc1ccc(NC(=O)c2cccc(C(=O)Nc3ccc(N)cc3Cl)c2)c(Cl)c1,x,x,x,x,-2,x
CC(C)CCNC(=O)NC(=O)CSc1nnc(-c2ccccc2F)n1N,14,x,76*,-2,5,23
COc1cc2ccccc2cc1C(=O)NC(=S)Nc1cc(C(=O)O)ccc1C,-1,14,-4,99*,10,-15
COc1ccccc1NS(=O)(=O)c1ccc2oc(N)nc2c1,x,x,x,x,1,x
O=C1CC(N2CCN(Cc3ccc(Cl)cc3)CC2)C(=O)N1CCc1ccccc1 (stereo not drawn),21,13,18,41*,-12,9
CC(C)c1csc(CN2CCCC(CCC(=O)NCc3ccccc3F)C2)n1 (stereo not drawn),50*,10,27,28,-13,5
Cc1ccc(-n2c(N)c(C(=O)Nc3c(C)n(C)n(-c4ccccc4)c3=O)c3nc4ccccc4nc32)cc1C,16,-2,-62,11,70*,3
Cc1cccc(CN2C(=O)N/C(=C/c3ccc(C)s3)C2=O)c1,3,x,5,15,-14,2
CC1Cc2cc(S(=O)(=O)N3CCC(C(=O)Nc4ccccn4)CC3)ccc2N1C(=O)C1CCC1 (stereo not drawn),x,x,x,x,-1,x
CCC(C)NCCOc1ccc(C)cc1[N+](=O)[O-] (stereo not drawn),12,15,x,23,-10,41*
CCOc1ccccc1NC(=O)c1cccc(NC(=O)C(C)C)c1,-5,11,-10,0,41,0
COc1ccccc1C(=O)Nc1nnc(S(=O)(=O)N(C)Cc2ccccc2)s1,x,x,x,x,11,x
CCn1ncc(C2=NOC(C(=O)Nc3c(C)n(C)n(-c4ccccc4)c3=O)C2)c1C (stereo not drawn),5,x,60*,6,x,39
CCn1nc(C)c(CNC(=O)c2cc(COc3ccc(F)cc3Cl)on2)c1C,23,22,28,43*,3,29
